The text below walks through data of ChEMBL document CHEMBL2203123, “Synthesis and biological evaluation of some hydrazone derivatives as new anticandidal and anticancer agents” (Eur J Med Chem, 2012).

The test system of one assay is NIH3T3. Put plainly: Cytotoxicity against mouse NIH/3T3 cells after 24 hrs by XTT assay. The assay is classed as cell-based. The following applies: NIH3T3, 24 h. The essentials:
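Mouse NIH3T3 fibroblasts grown in DMEM with fetal calf serum, penicillin/streptomycin, 37 °C, 5% CO2; 20,000 cells/well, treated after 24 h with 0.00316 µM-10 mM compound for 24 h. Viability via XTT (3 h, OD 480 nm, reference 680 nm); % inhibition computed and IC50 fitted by non-linear regression.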

The next assay has as its system A549. Put plainly: Cytotoxicity against human A549 cells after 24 hrs by XTT assay. In kind it is functional, cell-based. The following applies: A549, 24 h. The essentials: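 A549 cells in RPMI 1640 with 10% fetal calf serum, penicillin/streptomycin, 37 °C, 5% CO2; 20,000 cells/well seeded, after 24 h exposed to compounds at 0.00316 µM-10 mM for 24 h. XTT mitochondrial activity read at 480 nm (reference 680 nm) after 3 h; % inhibition per concentration, IC50 by non-linear regression.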

The test system of assay [1] is Candida albicans. Nature of the assay: Antifungal activity against Candida albicans clinical isolate after 24 hrs by microdilution susceptibility assay. The assay is classed as functional. The method in brief: (§1)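 Broth microdilution in Mueller Hinton Broth, compounds from DMSO stocks diluted serially; inocula standardized to 10^6 CFU/mL (McFarland 0.5) from overnight MHB cultures. Plates held 37 °C for 24 h; MIC taken as first well without turbidity, aided by 1% tetrazolium violet added for 3 h at 37 °C. Ketoconazole reference.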

The test system of assay [2] is Candida albicans. Nature of the assay: Antifungal activity against Candida albicans ATCC 10231 after 24 hrs by microdilution susceptibility assay. The following applies: ATCC 10231, 24 h. In kind it is functional. The essentials: as §1
For assay [3], the system named is Nakaseomyces glabratus. Nature of the assay: Antifungal activity against Candida glabrata Osmangazi University clinical isolate after 24 hrs by microdilution susceptibility assay. The assay is classed as functional. The essentials:
as §1

In the next assay the test system is Cyberlindnera jadinii. Nature of the assay: Antifungal activity against Candida utilis NRRL Y-900 after 24 hrs by microdilution susceptibility assay. The assay is classed as functional. The following applies: Williopsis jadinii, NRRL Y-900, 24 h. The essentials: as §1
For another assay, the system named is Pichia kudriavzevii. Nature of the assay: Antifungal activity against Candida krusei NRRL Y-7179 after 24 hrs by microdilution susceptibility assay. In kind it is functional. The following applies: NRRL Y-7179, 24 h. The method in brief:
as §1

In another assay the test system is Candida parapsilosis. Nature of the assay: Antifungal activity against Candida parapsilosis NRRL Y-12696 after 24 hrs by microdilution susceptibility assay. The assay is classed as functional. The following applies: Lodderomyces parapsilosis, NRRL Y-12696, 24 h. The method in brief:
as §1

Assay [4] concerns Candida albicans. Put plainly: Antifungal activity against Candida albicans ATCC 90028 after 24 hrs by microdilution susceptibility assay. In kind it is functional. The following applies: ATCC 90028, 24 h. The method in brief:
as §1

Assay [5] relates to Nakaseomyces glabratus. Nature of the assay: Antifungal activity against Candida glabrata Anadolu University clinical isolate after 24 hrs by microdilution susceptibility assay. In kind it is functional. The method in brief:
as §1

With `Cn1nnnc1SCC(=O)N/N=C/c1cccc(Br)c1`, the IC50 with NIH3T3 is 0.316 mM; in the assay on A549 it was 0.6 mM. Also, the MIC in the assay with Candida albicans [1], with Candida albicans [2], against Nakaseomyces glabratus [3], in the assay with Cyberlindnera jadinii, in the assay with Pichia kudriavzevii and against Candida parapsilosis was > 8000 µg/mL in each case. The MIC in the assay with Candida albicans [4] and with Nakaseomyces glabratus [5] was > 8000 µg/mL in each case.

With `CC(C)c1ccc(/C=N/NC(=O)CSc2nnnn2C)cc1`, the IC50 in the assay on NIH3T3 is 1.2 mM; in the assay on A549, 0.4 mM. Further, the MIC against Candida albicans [1], against Candida albicans [2], in the assay on Nakaseomyces glabratus [3], in the assay on Cyberlindnera jadinii, in the assay on Pichia kudriavzevii and against Candida parapsilosis was > 8000 µg/mL throughout. The MIC in the assay on Candida albicans [4] and against Nakaseomyces glabratus [5] was > 8000 µg/mL throughout.

In the case of `Cn1nnnc1SCC(=O)N/N=C/c1ccc(Br)cc1`, the results for the IC50 in the assay on NIH3T3 and with A549 were 10 mM and > 10 mM, respectively. The MIC against Candida albicans [1], against Candida albicans [2], with Nakaseomyces glabratus [3], with Cyberlindnera jadinii, against Pichia kudriavzevii and in the assay on Candida parapsilosis was > 8000 µg/mL each time. Further, the MIC in the assay with Candida albicans [4] and in the assay on Nakaseomyces glabratus [5] was > 8000 µg/mL throughout.

With `Cn1nnnc1SCC(=O)N/N=C/c1cccc(F)c1`, the IC50 with NIH3T3 and with A549 was 6.32 mM each time. Further, the MIC with Candida albicans [1], with Candida albicans [2], against Nakaseomyces glabratus [3], against Cyberlindnera jadinii, with Pichia kudriavzevii and against Candida parapsilosis was > 8000 µg/mL throughout. The MIC in the assay on Candida albicans [4] and with Nakaseomyces glabratus [5] was > 8000 µg/mL each time.

Regarding `Cc1cccc(/C=N/NC(=O)CSc2nnnn2C)c1`, the IC50 was 6.25 mM in the assay with NIH3T3 and 2 mM in the assay on A549. Moreover, the MIC in the assay on Candida albicans [1], against Candida albicans [2], with Nakaseomyces glabratus [3], against Cyberlindnera jadinii, in the assay with Pichia kudriavzevii and against Candida parapsilosis was > 8000 µg/mL in each case. Also, the MIC in the assay on Candida albicans [4] and against Nakaseomyces glabratus [5] was > 8000 µg/mL in each case.

As for `Cn1nnnc1SCC(=O)N/N=C/c1cccc(Cl)c1Cl`, the IC50 was found to be 0.52 mM in the assay with NIH3T3 and 0.632 mM in the assay on A549. Besides, the MIC with Candida albicans [1], with Candida albicans [2], against Nakaseomyces glabratus [3], with Cyberlindnera jadinii, in the assay with Pichia kudriavzevii and against Candida parapsilosis was > 8000 µg/mL in each case. The MIC with Candida albicans [4] and with Nakaseomyces glabratus [5] was > 8000 µg/mL in each case.

As to `Cn1nnnc1SCC(=O)N/N=C/c1ccc([N+](=O)[O-])cc1`, the IC50 amounted to 9.3 mM in the assay on NIH3T3 and 0.632 mM in the assay on A549. In addition, the MIC in the assay on Candida albicans [1], with Candida albicans [2], in the assay with Nakaseomyces glabratus [3], in the assay with Cyberlindnera jadinii, against Pichia kudriavzevii and against Candida parapsilosis was > 8000 µg/mL in each case. Further, the MIC in the assay on Candida albicans [4] and against Nakaseomyces glabratus [5] was > 8000 µg/mL throughout.

On to `COc1ccccc1/C=N/NC(=O)CSc1nnnn1C`, for which the IC50 in the assay with NIH3T3 stood at 3.16 mM; in the assay on A549 it was 7 mM. Moreover, the MIC with Candida albicans [1], in the assay with Candida albicans [2], with Nakaseomyces glabratus [3], against Cyberlindnera jadinii, with Pichia kudriavzevii and in the assay with Candida parapsilosis was > 8000 µg/mL each time. For the same compound, the MIC against Candida albicans [4] and against Nakaseomyces glabratus [5] was > 8000 µg/mL in each case.

`Cn1nnnc1SCC(=O)N/N=C/c1ccccc1`: the IC50 was determined as 9.7 mM with NIH3T3 and 3.16 mM in the assay on A549. Besides, the MIC in the assay on Candida albicans [1], in the assay on Candida albicans [2], in the assay with Nakaseomyces glabratus [3], against Cyberlindnera jadinii, against Pichia kudriavzevii and in the assay on Candida parapsilosis was > 8000 µg/mL in each case. For the same compound, the MIC in the assay on Candida albicans [4] and against Nakaseomyces glabratus [5] was > 8000 µg/mL each time.
